Data from ChEMBL document CHEMBL4177600, “Identification of novel PI3K inhibitors through a scaffold hopping strategy” (Bioorg Med Chem Lett, 2017).
In brackets after ≈: the same amount, converted by molar mass.

How the values were obtained:
[1] = AUC (infinity) in BALB-C mouse at 8 mg/kg, iv by LC-MS/MS analysis; format: ADME, organism-based; design: dose 8 mg/kg, time infinity, route intravenous; conditions: in vivo
Outline: (§1)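 BALB-C mice dosed IV (10% NMP/50% PEG300/40% saline) or PO (10% NMP/90% PEG300). Plasma sampled at 6 (IV) or 8 (PO) time points; compound measured by LC/MS/MS. Parameters from bicompartmental model fit; each value is the mean of 3 independent samples.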

[2] = target: CYP3A4 (Homo sapiens, UniProt P08684); assay: Inhibition of CYP3A4 (unknown origin) at 10 uM relative to control; format: ADME
Outline: (§2)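 CYP1A2, 2C9, 2C19, 2D6 and 3A4 inhibition measured at 10 µM test compound in duplicate; percent inhibition reported.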

[3] = target: CYP2C9 (Homo sapiens, UniProt P11712); assay: Inhibition of CYP2C9 (unknown origin) at 10 uM relative to control; format: ADME; outline: as §2
[4] = Permeability of the compound at 300 uL after 5 hrs by PAMPA; format: ADME; conditions: read-out: permeability
Outline: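 Pre-coated PAMPA plates with a tri-layer phospholipid membrane. Donor held compound in PBS at the highest concentration soluble in PBS; acceptor was PBS. Incubated 5 h at room temperature, with propranolol and sorafenib (10 µM) as high and low permeability controls. Donor and acceptor concentrations measured by LC-MS/MS; Pe (10^-6 cm/s) calculated from acceptor/equilibrium concentrations, 0.3 cm² area and well volumes.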

[5] = Stability in human liver microsomes assessed as parent compound remaining at 0.5 uM after 30 mins by LC-MS/MS analysis; format: ADME, microsome; conditions: read-out: Stability
Outline: (§3)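 Single time-point stability assay: 0.5 µM compound, 0.5 mg/ml human or mouse liver microsomes in 0.1 M potassium phosphate pH 7.4, with NADPH-regenerating system, 30 min at 37 °C with shaking. Reaction quenched with acetonitrile/0.1% formic acid and centrifuged; supernatant analysed by LC-MS/MS. Reported as percent remaining; duplicates.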

[6] = AUC (infinity) in BALB-C mouse at 8 mg/kg, po by LC-MS/MS analysis; format: ADME, organism-based; design: dose 8 mg/kg, route oral, time infinity; conditions: in vivo; outline: as §1
[7] = target: CYP2D6 (Homo sapiens, UniProt P10635); assay: Inhibition of CYP2D6 (unknown origin) at 10 uM relative to control; format: ADME; outline: as §2
[8] = Tmax in BALB-C mouse at 8 mg/kg, po by LC-MS/MS analysis; format: ADME, organism-based; conditions: in vivo
Outline: (§4)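 BALB-C mice dosed IV in 10% NMP/50% PEG300/40% saline or PO in 10% NMP/90% PEG300. Plasma sampled at 6 (IV) or 8 (PO) time points and quantified by LC/MS/MS. Parameters come from a bicompartmental model fit; values are means of 3 independent samples. Plasma levels were compared with AKT-P EC50 from U2OS cells converted to ng/ml.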

[9] = Clearance in BALB-C mouse at 8 mg/kg, iv by LC-MS/MS analysis; format: ADME, organism-based; conditions: in vivo
Outline: (§5)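 Mice (BALB-C) given IV dose in 10% NMP/50% PEG300/40% saline; plasma sampled at 6 times, levels by LC/MS/MS.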

[10] = target: Serine/threonine-protein kinase mTOR (Homo sapiens, UniProt P42345); assay: Inhibition of recombinant human GST-tagged mTOR catalytic domain (1360 to 2549 residues) expressed in baculovirus expression system by AlexaFluor647-labeled kinase tracer 314 based LanthaScreen assay
[11] = Half-life in BALB-C mouse at 8 mg/kg, po by LC-MS/MS analysis; format: ADME, organism-based; conditions: in vivo; outline: as §1
[12] = Volume of distribution in BALB-C mouse at 8 mg/kg, iv by LC-MS/MS analysis; format: ADME, organism-based; conditions: in vivo; outline: as §4
[13] = target: T1, CYP1A2 (Homo sapiens, UniProt P05177); assay: Inhibition of CYP1A2 (unknown origin) at 10 uM relative to control; format: ADME; outline: as §2
T1 sequence (P05177 whole entry): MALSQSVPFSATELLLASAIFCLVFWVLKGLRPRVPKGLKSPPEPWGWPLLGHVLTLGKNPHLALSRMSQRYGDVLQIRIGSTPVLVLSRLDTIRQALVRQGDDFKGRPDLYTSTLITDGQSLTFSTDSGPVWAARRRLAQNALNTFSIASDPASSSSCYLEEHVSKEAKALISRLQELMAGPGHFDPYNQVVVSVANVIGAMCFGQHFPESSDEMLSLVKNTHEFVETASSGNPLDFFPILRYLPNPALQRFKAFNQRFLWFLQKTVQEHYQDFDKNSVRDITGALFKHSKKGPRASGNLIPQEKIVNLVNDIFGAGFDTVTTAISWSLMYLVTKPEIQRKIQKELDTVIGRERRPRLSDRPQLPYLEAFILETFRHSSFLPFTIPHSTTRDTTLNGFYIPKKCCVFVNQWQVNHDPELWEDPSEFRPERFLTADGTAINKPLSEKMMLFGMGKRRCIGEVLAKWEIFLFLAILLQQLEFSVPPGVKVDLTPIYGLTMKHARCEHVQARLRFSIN

[14] = target: CYP2C19 (Homo sapiens, UniProt P33261); assay: Inhibition of CYP2C19 (unknown origin) at 10 uM relative to control; format: ADME; outline: as §2
[15] = tested on: Mus musculus; assay: Clearance in BALB-C mouse at 8 mg/kg, iv by LC-MS/MS analysis relative to hepatic blood flow; format: ADME, organism-based; conditions: in vivo
[16] = Half-life in BALB-C mouse at 8 mg/kg, iv by LC-MS/MS analysis; format: ADME, organism-based; conditions: in vivo; outline: as §1
[17] = Cmax in BALB-C mouse at 8 mg/kg, po by LC-MS/MS analysis; format: ADME, organism-based; design: dose 8 mg/kg, route oral; conditions: in vivo; outline: as §1
[18] = Kinetic solubility of the compound in phosphate buffered saline at pH 7.4 at 1 to 2 mg measured after 24 hrs by HPLC analysis; format: physicochemical; conditions: read-out: Kinetic_solubility
Outline: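 Solid compound (1–2 mg) in 1 mL PBS, pH 7.4, inverted in test tubes for 24 h. Samples centrifuged, supernatant analysed by HPLC with diode-array detection, with peak area compared to a standard of known concentration. LC-MS/MS used when UV signal was too low or the chromophore poor. Reported in µM.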

[19] = Stability in mouse liver microsomes assessed as parent compound remaining at 0.5 uM after 30 mins by LC-MS/MS analysis; format: ADME, microsome; conditions: read-out: Stability; outline: as §3
[20] = Oral bioavailability in BALB-C mouse at 8 mg/kg by LC-MS/MS analysis; format: ADME, organism-based; conditions: in vivo; outline: as §4
[21] = tested on: U2OS; assay: Inhibition of AKT phosphorylation in human U2OS cells
[22] = Oral bioavailability in BALB-C mouse at 10 mg/kg by LC-MS/MS analysis; format: ADME, organism-based; conditions: in vivo; outline: as §4
[23] = AUC (infinity) in BALB-C mouse at 10 mg/kg, po by LC-MS/MS analysis; format: ADME, organism-based; design: dose 10 mg/kg, time infinity, route oral; conditions: in vivo; outline: as §1
[24] = target: Phosphatidylinositol 4,5-bisphosphate 3-kinase catalytic subunit gamma isoform (Homo sapiens, UniProt P48736); assay: Inhibition of recombinant full-length human N-terminal His6-tagged p110gamma expressed in baculovirus infected Sf21 insect cells using PIP2 as substrate by HTRF assay; conditions: read-out: Ki(app)
[25] = tested on: Mus musculus; assay: Clearance in BALB-C mouse at 5 mg/kg, iv by LC-MS/MS analysis relative to hepatic blood flow; format: ADME, organism-based; conditions: in vivo
[26] = tested on: Mus musculus; assay: Time at which plasma concentration stays above cellular EC50 for inhibition of AKT phosphorylation in BALB-C mouse at 10 mg/kg, po measured up to 24 hrs by LC-MS/MS analysis; format: organism-based; conditions: in vivo; outline: as §4
[27] = Clearance in BALB-C mouse at 5 mg/kg, iv by LC-MS/MS analysis; format: ADME, organism-based; conditions: in vivo; outline: as §5
[28] = Half-life in BALB-C mouse at 5 mg/kg, iv by LC-MS/MS analysis; format: ADME, organism-based; conditions: in vivo; outline: as §1
[29] = Inhibition of PI3K in serum-stimulated human U2OS cells assessed as decrease in AKT1 phosphorylation at S473 by C-ELISA; format: cell-based
Outline: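 U2OS osteosarcoma cells grown in 0.1% FBS, then serum-stimulated; endogenous phospho-Akt1 (Ser473) quantified by cell ELISA with chemiluminescent substrate. EC50 from sigmoid dose-response fit; two independent experiments in duplicate.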

[30] = Volume of distribution in BALB-C mouse at 5 mg/kg, iv by LC-MS/MS analysis; format: ADME, organism-based; conditions: in vivo; outline: as §4
[31] = AUC (infinity) in BALB-C mouse at 5 mg/kg, iv by LC-MS/MS analysis; format: ADME, organism-based; design: dose 5 mg/kg, time infinity, route intravenous; conditions: in vivo; outline: as §1
[32] = target: PI3K p110 beta/p85 alpha (Homo sapiens, UniProt P42338); assay: Inhibition of p110beta/85alpha (unknown origin) using PIP2 as substrate by HTRF assay; format: protein-complex assay; conditions: read-out: Ki(app)
[33] = target: PI3-kinase p110-alpha/p85-alpha (Homo sapiens, UniProt P42336); assay: Inhibition of full-length human P110alpha (1 to 1068 residues)/N-terminal GST-fused p85alpha (1 to 724 residues) expressed in baculovirus expression system by ADP Hunter assay; conditions: read-out: Ki(app)
[34] = Cmax in BALB-C mouse at 10 mg/kg, po by LC-MS/MS analysis; format: ADME, organism-based; design: dose 10 mg/kg, route oral; conditions: in vivo; outline: as §1
[35] = target: PI3-kinase p110-delta/p85-alpha (Homo sapiens, UniProt O00329); assay: Inhibition of recombinant human full-length N-terminal His6-tagged p110delta/human full-length p85alpha expressed in baculovirus infected Sf21 insect cells using PIP2 as substrate by HTRF assay; conditions: read-out: Ki(app)
[36] = Tmax in BALB-C mouse at 10 mg/kg, po by LC-MS/MS analysis; format: ADME, organism-based; conditions: in vivo; outline: as §4
[37] = Half-life in BALB-C mouse at 10 mg/kg, po by LC-MS/MS analysis; format: ADME, organism-based; conditions: in vivo; outline: as §1
[38] = target: Voltage-gated inwardly rectifying potassium channel KCNH2 (Homo sapiens, UniProt Q12809); assay: Inhibition of human ERG by Tracer Red dye based fluorescence polarization assay
Outline: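 hERG binding measured with Predictor hERG kit per kit instructions, read by fluorescence polarization.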

Sequence of CYP2D6 (P10635 whole entry): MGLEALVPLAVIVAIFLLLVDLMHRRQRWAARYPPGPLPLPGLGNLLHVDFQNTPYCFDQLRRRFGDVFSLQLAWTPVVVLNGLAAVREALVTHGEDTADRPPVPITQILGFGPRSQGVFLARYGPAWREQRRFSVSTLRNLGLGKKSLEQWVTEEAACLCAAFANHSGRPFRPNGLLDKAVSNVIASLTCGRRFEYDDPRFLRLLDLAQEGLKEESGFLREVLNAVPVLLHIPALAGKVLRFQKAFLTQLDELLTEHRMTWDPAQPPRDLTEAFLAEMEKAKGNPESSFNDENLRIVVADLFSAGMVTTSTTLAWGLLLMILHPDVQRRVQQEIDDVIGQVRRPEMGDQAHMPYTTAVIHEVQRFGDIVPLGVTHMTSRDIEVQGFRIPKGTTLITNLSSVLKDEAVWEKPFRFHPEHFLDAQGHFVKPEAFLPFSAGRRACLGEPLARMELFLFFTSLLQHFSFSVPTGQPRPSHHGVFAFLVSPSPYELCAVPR
Sequence of CYP2C19 (P33261 whole entry): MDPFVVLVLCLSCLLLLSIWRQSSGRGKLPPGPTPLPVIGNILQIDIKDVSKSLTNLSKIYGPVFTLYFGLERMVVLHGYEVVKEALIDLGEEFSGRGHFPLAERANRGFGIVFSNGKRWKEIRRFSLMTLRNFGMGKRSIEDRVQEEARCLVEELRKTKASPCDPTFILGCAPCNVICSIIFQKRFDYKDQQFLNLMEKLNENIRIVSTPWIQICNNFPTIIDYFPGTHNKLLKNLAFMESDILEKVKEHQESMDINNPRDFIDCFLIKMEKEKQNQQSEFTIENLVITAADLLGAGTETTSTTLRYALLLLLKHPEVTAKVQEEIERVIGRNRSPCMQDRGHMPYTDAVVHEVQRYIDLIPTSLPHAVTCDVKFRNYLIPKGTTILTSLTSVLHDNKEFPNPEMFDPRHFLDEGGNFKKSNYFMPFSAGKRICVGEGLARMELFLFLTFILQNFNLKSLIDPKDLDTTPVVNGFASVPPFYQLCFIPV
Sequence of CYP2C9 (P11712 whole entry): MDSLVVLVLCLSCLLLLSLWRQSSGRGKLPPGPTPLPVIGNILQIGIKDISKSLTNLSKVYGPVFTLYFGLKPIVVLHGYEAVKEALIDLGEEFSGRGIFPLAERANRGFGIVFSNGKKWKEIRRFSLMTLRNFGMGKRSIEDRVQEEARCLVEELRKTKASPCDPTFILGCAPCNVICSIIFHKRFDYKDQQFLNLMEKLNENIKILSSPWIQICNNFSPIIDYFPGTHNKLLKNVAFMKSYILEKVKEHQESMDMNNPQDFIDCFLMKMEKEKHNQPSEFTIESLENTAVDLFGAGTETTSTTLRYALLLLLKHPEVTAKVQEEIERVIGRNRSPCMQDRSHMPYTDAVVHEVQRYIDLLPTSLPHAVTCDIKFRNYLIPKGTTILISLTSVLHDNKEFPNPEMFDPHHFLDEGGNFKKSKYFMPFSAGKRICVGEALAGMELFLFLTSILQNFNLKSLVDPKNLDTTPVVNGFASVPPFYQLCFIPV
Sequence of CYP3A4 (P08684 whole entry): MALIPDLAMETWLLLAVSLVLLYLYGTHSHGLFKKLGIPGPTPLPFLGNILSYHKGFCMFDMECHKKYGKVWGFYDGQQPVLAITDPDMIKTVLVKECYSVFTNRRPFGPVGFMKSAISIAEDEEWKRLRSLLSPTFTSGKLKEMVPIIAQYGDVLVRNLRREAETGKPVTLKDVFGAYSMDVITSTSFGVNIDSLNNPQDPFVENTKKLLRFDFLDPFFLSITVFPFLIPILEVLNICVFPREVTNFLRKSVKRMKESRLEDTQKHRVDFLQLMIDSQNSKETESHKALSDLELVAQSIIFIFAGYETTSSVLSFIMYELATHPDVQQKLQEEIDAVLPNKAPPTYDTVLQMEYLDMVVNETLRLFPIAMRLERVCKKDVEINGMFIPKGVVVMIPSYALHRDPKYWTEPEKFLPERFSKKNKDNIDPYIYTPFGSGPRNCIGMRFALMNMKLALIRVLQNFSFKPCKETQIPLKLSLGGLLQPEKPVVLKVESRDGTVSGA
Sequence of Phosphatidylinositol 4,5-bisphosphate 3-kinase catalytic subunit gamma isoform (P48736 whole entry, canonical isoform): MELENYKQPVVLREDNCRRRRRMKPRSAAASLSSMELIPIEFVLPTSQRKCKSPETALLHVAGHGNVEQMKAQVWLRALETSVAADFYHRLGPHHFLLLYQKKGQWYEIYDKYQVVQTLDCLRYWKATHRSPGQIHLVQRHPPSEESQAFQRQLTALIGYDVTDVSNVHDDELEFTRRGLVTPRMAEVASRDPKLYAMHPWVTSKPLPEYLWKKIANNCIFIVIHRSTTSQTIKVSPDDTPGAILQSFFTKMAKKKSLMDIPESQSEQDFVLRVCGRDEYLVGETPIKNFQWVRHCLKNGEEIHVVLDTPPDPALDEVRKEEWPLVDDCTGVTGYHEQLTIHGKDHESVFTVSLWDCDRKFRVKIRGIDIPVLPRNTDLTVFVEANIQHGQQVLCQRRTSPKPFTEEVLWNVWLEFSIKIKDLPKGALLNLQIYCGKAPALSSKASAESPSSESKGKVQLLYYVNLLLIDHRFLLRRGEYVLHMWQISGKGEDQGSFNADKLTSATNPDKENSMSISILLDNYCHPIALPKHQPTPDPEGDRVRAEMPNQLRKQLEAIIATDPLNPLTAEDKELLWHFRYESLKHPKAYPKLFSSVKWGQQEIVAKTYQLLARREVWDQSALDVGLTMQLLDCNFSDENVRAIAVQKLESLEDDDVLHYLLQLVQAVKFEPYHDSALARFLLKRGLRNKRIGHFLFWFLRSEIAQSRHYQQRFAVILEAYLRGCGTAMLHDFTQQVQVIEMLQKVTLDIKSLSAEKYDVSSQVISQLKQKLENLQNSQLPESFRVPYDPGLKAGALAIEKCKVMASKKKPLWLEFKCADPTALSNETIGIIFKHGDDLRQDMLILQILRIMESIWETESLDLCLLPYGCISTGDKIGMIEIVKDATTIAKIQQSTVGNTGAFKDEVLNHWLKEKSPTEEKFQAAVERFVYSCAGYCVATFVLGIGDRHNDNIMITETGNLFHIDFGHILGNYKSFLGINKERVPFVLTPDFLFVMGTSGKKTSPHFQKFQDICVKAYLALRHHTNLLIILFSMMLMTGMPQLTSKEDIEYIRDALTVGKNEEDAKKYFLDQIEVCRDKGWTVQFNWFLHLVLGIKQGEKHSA
Sequence of Voltage-gated inwardly rectifying potassium channel KCNH2 (Q12809 whole entry): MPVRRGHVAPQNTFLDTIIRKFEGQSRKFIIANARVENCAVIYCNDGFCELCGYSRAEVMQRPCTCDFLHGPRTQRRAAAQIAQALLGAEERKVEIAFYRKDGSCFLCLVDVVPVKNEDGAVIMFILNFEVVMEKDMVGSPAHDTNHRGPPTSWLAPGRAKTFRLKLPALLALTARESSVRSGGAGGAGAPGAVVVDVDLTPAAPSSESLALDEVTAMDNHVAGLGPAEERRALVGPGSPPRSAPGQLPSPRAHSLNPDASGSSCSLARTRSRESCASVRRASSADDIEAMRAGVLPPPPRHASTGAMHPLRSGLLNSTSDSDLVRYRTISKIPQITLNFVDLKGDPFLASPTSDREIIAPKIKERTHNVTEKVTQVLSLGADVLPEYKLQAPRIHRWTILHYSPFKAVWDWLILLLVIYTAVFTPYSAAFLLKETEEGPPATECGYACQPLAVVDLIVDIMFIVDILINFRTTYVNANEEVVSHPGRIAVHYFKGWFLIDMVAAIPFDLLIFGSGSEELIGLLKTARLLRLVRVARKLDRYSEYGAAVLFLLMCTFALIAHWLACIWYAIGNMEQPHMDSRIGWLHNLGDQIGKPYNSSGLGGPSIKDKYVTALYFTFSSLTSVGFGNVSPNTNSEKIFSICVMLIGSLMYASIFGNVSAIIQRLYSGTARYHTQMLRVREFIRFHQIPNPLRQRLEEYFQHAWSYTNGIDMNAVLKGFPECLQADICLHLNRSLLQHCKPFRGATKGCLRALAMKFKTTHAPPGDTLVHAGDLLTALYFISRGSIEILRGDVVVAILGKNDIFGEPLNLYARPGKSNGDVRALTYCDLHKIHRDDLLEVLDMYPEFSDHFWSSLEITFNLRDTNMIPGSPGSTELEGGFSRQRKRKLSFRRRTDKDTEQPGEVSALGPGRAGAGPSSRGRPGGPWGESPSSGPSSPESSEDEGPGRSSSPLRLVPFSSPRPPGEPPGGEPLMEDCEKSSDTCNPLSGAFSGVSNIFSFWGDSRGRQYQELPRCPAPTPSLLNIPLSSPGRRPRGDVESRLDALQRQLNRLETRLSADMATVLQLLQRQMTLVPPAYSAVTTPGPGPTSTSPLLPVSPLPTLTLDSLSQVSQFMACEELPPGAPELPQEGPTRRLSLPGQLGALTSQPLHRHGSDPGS

## CS(=O)(=O)N1CCN(Cc2cn3cc(-c4cnc(N)nc4)nc(N4CCOCC4)c3n2)CC1
[1]
  AUC(0-inf): 14200 ng·h/mL
[2]
  inhibition at 10 µM: < 25%
[3]
  inhibition at 10 µM: < 25%
[4]
  Papp at 5 h: 0.26 ×10⁻⁶ cm/s
[5]
  remaining at 0.5 h, 0.5 µM: 100%
[6]
  AUC(0-inf): 12600 ng·h/mL
[7]
  inhibition at 10 µM: < 25%
[8]
  Tmax: 1 h
[9]
  clearance: 9.33 mL/min/kg
[10]
  IC50: 4880 nM
[11]
  half-life: 8.38 h
[12]
  Vd: 0.8 L/kg
[13]
  inhibition at 10 µM: < 25%
[14]
  inhibition at 10 µM: < 25%
[15]
  CL: < 50%
[16]
  half-life: 1.36 h
[17]
  Cmax: 1130 ng/mL
[18]
  solubility kinetic at 24 h: 50 µM (≈ 23.7 µg/mL)
[19]
  remaining at 0.5 h, 0.5 µM: 100%
[20]
  bioavailability: 88.6%

## CS(=O)(=O)N1CCN(Cc2cc3c(N4CCOCC4)nc(-c4cnc(N)nc4)c(Cl)n3n2)CC1
[21]
  EC50: 0.01753 µg/mL (≈ 0.0345 µM)
[22]
  bioavailability: 43.1%
[2]
  inhibition at 10 µM: < 25%
[23]
  AUC(0-inf): 6980 ng·h/mL
[24]
  Ki: 16.7 nM
[3]
  inhibition at 10 µM: < 25%
[25]
  CL: < 50%
[26]
  Time: > 12 h
[4]
  Papp at 5 h: 1.51 ×10⁻⁶ cm/s
[27]
  clearance: 12.5 mL/min/kg
[5]
  remaining at 0.5 h, 0.5 µM: 100%
[28]
  half-life: 0.61 h
[7]
  inhibition at 10 µM: < 25%
[29]
  EC50: 34.5 nM
[30]
  Vd: 1.24 L/kg
[10]
  IC50: 5410 nM
[31]
  AUC(0-inf): 8100 ng·h/mL
[32]
  Ki: 71.9 nM
[33]
  Ki: 2.1 nM
[13]
  inhibition at 10 µM: < 25%
[34]
  Cmax: 1370 ng/mL
[14]
  inhibition at 10 µM: < 25%
[35]
  Ki: 8.4 nM
[36]
  Tmax: 0.5 h
[37]
  half-life: 3.22 h
[18]
  solubility kinetic at 24 h: 100 µM (≈ 50.8 µg/mL)
[19]
  remaining at 0.5 h, 0.5 µM: 100%
[38]
  IC50: > 30000 nM
